Active and inactive are the calls of the source. The calls are words filed in the database; no cut-off is given here.
What was measured:
[1] = biological target: T1, Transient receptor potential cation channel subfamily A member 1 (Homo sapiens, UniProt O75762); assay: Agonist activity at human TRPA1 expressed in HEK293 cells assessed as increase in calcium influx at 30 uM by Fluo-4-AM dye based fluorescence assay relative to calcimycin; assay type: cell-based
Method in brief: (§1)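 Stably transfected hTRPA1- or hTRPM8-HEK293 cells on poly-D-lysine plates for 48 h, loaded with Fluo-4AM (2 µM, 45 min, dark, room temperature), in isotonic HEPES buffer pH 7.4. FlexStation 240 s run: 20 s baseline, compound added, calcimycin added at 180 s. ΔRFU expressed as % calcimycin, DMSO-subtracted. Screening N = 3. Dose-response curves fitted for logEC50 (N = 3 in duplicate or triplicate).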

[2] = biological target: T1, Transient receptor potential cation channel subfamily A member 1; assay: Antagonist activity at human TRPA1 expressed in HEK293 cells assessed as increase in calcium influx at 100 uM incubated for 10 mins prior to CA addition by Fluo-4-AM dye based fluorescence assay relative to CA; assay type: cell-based; parameters: scale not given: the % may be the effect or the level left
Method in brief: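 hTRPA1-HEK293 cells loaded with Fluo-4AM (2 µM). Compound pre-incubated 10 min, then cinnamaldehyde standard agonist added. FlexStation read, ex 485/em 538 nm. ΔRFU normalized to the CA response set at 100 % after DMSO vehicle subtraction. N = 3. logIC50 taken from dose-response fits.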

[3] = biological target: T1, Transient receptor potential cation channel subfamily A member 1; assay: Agonist activity at human TRPA1 expressed in HEK293 cells assessed as increase in calcium influx by Fluo-4-AM dye based fluorescence assay; assay type: cell-based; conditions: read-out: EC50; method in brief: as §1
[4] = biological target: T1, Transient receptor potential cation channel subfamily A member 1; assay: Antagonist activity at human TRPA1 expressed in HEK293 cells assessed as inhibition of CA-induced increase in calcium influx incubated for 10 mins prior to CA addition by Fluo-4-AM dye based fluorescence assayy; assay type: cell-based
[5] = biological target: T2, Transient receptor potential cation channel subfamily M member 8 (Homo sapiens, UniProt Q7Z2W7); assay: Agonist activity at human TRPM8 expressed in HEK293 cells assessed as increase in calcium influx at 30 uM by Fluo-4-AM dye based fluorescence assay relative to calcimycin; assay type: cell-based; method in brief: as §1
Target sequence in this assay (Q7Z2W7 whole entry, looked up): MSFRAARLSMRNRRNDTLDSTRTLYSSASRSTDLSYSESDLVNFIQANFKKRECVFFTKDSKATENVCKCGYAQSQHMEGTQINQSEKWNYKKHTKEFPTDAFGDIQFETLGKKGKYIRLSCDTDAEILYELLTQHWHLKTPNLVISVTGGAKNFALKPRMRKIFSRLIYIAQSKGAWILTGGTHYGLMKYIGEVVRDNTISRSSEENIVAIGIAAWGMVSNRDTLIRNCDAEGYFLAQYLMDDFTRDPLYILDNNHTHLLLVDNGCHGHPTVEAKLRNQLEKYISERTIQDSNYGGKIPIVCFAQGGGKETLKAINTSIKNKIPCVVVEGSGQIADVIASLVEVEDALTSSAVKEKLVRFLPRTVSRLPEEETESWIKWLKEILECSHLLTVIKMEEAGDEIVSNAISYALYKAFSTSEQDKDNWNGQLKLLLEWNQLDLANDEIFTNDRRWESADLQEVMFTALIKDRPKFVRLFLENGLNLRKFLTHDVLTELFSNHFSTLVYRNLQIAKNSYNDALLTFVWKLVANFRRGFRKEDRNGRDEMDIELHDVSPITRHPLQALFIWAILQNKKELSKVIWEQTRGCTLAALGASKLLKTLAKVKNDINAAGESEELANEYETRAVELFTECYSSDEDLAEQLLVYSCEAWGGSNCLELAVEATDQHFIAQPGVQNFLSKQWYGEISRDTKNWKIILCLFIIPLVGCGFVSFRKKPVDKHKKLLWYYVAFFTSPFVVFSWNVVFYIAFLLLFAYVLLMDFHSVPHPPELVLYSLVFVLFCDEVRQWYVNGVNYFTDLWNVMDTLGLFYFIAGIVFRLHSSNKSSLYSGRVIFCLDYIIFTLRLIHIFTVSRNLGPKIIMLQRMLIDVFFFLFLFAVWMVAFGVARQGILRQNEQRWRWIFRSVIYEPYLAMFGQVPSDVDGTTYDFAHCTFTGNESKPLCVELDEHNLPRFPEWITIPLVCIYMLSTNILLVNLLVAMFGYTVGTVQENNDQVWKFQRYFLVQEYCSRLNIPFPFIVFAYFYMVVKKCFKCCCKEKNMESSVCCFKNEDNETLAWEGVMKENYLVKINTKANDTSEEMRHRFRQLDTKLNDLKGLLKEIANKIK

[6] = biological target: T2, Transient receptor potential cation channel subfamily M member 8; assay: Antagonist activity at human TRPM8 expressed in HEK293 cells assessed as increase in calcium influx at 100 uM incubated for 10 mins prior to WS5 challenge by Fluo-4-AM dye based fluorescence assay relative to WS5; assay type: cell-based; parameters: scale not given: the % may be the effect or the level left
Method in brief: (§2)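 hTRPM8-HEK293 cells loaded with Fluo-4AM (2 µM, 45 min). Test compound pre-incubated 10 min before WS5 standard agonist. FlexStation fluorescence at 485/538 nm. ΔRFU given as % of WS5 response after DMSO vehicle subtraction. N = 3. IC50 from dose-response curves.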
Target sequence in this assay (Q7Z2W7 whole entry, looked up): as above

[7] = biological target: T2, Transient receptor potential cation channel subfamily M member 8; assay: Antagonist activity at human TRPM8 expressed in HEK293 cells assessed as inhibition in WS5-induced increase in calcium influx incubated for 10 mins prior to WS5 challenge by Fluo-4-AM dye based fluorescence assay; assay type: cell-based; method in brief: as §2
Target sequence in this assay (Q7Z2W7 whole entry): as the sequence (Q7Z2W7 whole entry, looked up) above

[8] = Dissociation constant, pKa of the compound at pH 7.4; assay type: physicochemical
[9] = biological target: T2, Transient receptor potential cation channel subfamily M member 8; assay: Agonist activity at human TRPM8 expressed in HEK293 cells assessed as increase in calcium influx at 100 uM by Fluo-4-AM dye based fluorescence assay relative to calcimycin; assay type: cell-based; method in brief: as §1
Target sequence in this assay (Q7Z2W7 whole entry, looked up): as above

[10] = biological target: T1, Transient receptor potential cation channel subfamily A member 1; assay: Modulating activity at human TRPA1 expressed in HEK293 cells assessed as desensitization of CA-induced increase in Ca2+ influx at 10 uM measured within 10 mins by Fluo-4-AM dye based fluorescence assay; assay type: cell-based
Method in brief: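 hTRPA1-HEK293 cells with Fluo-4AM. Real-time fluorescence recorded for 10 min after compound addition (10 µM), followed by challenge with cinnamaldehyde (30 µM) to assess desensitization of the agonist response.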

[11] = biological target: T1, Transient receptor potential cation channel subfamily A member 1; assay: Reversible desensitizing activity at human TRPA1 expressed in HEK293 cells assessed as CA-induced increase in Ca2+ influx upto 10 uM pretreated with compound followed by drug wash-out and CA challenge by Fluo-4-AM dye based fluorescence assay; assay type: cell-based
Method in brief: (§3)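 hTRPA1-HEK293 cells loaded with Fluo-4AM were pre-incubated with compound, then washed and resuspended in fresh assay buffer. The response to cinnamaldehyde (30 µM) was then measured by FlexStation calcium fluorescence.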

[12] = biological target: T1, Transient receptor potential cation channel subfamily A member 1; assay: Irreversible desensitizing activity at human TRPA1 expressed in HEK293 cells assessed as CA-induced increase in Ca2+ influx at >30 uM pretreated with compound followed by drug wash-out and CA challenge by Fluo-4-AM dye based fluorescence assay; assay type: cell-based; method in brief: as §3
[13] = system: Transient receptor potential cation channel subfamily A member 1 (Homo sapiens), O75762 [F909A]; assay: Antagonist activity at human TRPA1 Phe909Ala mutant expressed in HEK293 cells assessed as Ca2+ influx at 100 uM by fluorescence assay; assay type: cell-based
Chain of Transient receptor potential cation channel subfamily A member 1 (Homo sapiens), O75762 [F909A] (O75762 whole entry F909A): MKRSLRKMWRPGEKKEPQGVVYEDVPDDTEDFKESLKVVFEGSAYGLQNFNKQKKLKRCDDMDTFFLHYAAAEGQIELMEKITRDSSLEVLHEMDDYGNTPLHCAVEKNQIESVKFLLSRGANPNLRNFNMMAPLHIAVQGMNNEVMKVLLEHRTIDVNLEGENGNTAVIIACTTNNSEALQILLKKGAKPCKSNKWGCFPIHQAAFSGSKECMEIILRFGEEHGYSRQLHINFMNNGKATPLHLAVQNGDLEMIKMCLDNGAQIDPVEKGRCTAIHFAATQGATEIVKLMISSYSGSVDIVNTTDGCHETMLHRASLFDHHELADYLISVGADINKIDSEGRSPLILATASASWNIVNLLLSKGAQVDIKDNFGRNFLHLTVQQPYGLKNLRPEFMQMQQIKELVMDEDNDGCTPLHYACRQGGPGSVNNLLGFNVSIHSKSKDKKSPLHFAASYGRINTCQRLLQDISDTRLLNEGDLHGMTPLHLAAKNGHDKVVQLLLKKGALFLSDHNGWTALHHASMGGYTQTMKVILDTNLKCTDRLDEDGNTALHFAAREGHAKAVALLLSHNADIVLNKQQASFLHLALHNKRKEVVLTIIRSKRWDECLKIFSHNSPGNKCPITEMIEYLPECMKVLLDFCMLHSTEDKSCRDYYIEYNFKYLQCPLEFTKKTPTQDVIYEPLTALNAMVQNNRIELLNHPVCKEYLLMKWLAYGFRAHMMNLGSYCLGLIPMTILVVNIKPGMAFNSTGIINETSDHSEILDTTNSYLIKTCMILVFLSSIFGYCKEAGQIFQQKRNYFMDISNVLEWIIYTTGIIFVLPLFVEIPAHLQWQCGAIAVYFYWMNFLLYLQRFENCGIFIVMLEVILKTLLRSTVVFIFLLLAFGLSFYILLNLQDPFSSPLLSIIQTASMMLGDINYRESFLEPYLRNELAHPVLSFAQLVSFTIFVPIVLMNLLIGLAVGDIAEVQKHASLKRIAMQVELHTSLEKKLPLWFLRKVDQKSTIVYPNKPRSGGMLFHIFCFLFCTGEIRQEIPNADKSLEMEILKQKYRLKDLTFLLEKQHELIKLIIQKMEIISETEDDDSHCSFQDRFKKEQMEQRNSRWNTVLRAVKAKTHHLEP
Method in brief: (§4)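 hTRPA1 F909A or F944A mutant HEK293 stable clones, loaded with Fluo-4AM (2 µM, 45 min, room temperature). Compound pre-incubated 10 min before the standard agonist was added. FlexStation fluorescence (485/538 nm). ΔRFU normalized to the standard agonist response set at 100 %, after DMSO vehicle subtraction.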

[14] = system: Transient receptor potential cation channel subfamily A member 1 (Homo sapiens), O75762 [F944A]; assay: Antagonist activity at human TRPA1 Phe944Ala mutant expressed in HEK293 cells assessed as Ca2+ influx at 100 uM by fluorescence assay; assay type: cell-based; method in brief: as §4
Chain of Transient receptor potential cation channel subfamily A member 1 (Homo sapiens), O75762 [F944A] (O75762 whole entry F944A): as the sequence (O75762 whole entry F909A) above, with A909F, F944A counted along it

[15] = biological target: Transient receptor potential cation channel subfamily A member 1 (Mus musculus, UniProt Q8BLA8); assay: Agonist activity at mouse TRPA1 expressed in CHO cells assessed as increase in calcium influx by patch clamp electrophysiology method; assay type: cell-based
Chain of Transient receptor potential cation channel subfamily A member 1 (Mus musculus, UniProt Q8BLA8) (Q8BLA8 whole entry): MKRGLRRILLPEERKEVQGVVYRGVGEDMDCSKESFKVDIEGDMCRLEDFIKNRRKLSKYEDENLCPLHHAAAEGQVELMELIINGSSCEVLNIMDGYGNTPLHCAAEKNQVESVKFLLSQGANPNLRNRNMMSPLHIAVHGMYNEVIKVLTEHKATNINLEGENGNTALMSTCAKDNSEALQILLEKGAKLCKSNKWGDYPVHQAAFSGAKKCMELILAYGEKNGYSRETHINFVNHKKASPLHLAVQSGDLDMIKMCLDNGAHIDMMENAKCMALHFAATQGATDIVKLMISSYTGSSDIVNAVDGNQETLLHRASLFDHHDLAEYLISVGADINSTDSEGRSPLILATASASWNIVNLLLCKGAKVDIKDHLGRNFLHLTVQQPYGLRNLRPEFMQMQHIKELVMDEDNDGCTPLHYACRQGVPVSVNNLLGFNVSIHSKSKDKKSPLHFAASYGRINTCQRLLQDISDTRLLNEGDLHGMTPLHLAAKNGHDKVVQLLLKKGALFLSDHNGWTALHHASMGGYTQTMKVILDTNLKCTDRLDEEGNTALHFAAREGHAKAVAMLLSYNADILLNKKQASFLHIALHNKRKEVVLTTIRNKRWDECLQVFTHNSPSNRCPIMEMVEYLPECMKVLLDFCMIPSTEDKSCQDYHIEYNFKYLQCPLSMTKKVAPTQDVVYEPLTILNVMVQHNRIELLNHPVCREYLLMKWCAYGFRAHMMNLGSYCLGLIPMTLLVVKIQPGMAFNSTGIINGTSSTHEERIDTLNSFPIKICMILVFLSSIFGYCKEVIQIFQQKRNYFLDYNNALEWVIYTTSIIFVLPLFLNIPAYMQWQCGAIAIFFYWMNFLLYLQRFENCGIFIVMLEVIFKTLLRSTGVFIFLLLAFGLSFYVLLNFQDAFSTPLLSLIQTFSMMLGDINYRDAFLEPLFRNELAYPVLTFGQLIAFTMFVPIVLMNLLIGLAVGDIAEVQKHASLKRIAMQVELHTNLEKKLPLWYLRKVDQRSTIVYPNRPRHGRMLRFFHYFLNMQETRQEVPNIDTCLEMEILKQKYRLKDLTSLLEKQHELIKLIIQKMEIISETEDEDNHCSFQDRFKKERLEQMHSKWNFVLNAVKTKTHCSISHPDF

[16] = system: Transient receptor potential cation channel subfamily A member 1 (Homo sapiens), O75762 [F909A]; assay: Agonist activity at human TRPA1 Phe909Ala mutant expressed in HEK293 cells assessed as Ca2+ influx […] fluorescence assay; assay type: cell-based
Method in brief: (§5)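 HEK293 cells stably expressing hTRPA1 point mutants (C621A, F909A or F944A), single-cell cloned under G418 selection. Cells plated on poly-D-lysine for 48 h, loaded with Fluo-4AM 2 µM for 45 min at room temperature. FlexStation read (ex 485/em 538 nm): 20 s baseline, compound added, calcimycin added at 180 s. Response expressed as % calcimycin from ΔRFU, vehicle-subtracted, and compared with wild-type hTRPA1 cells.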

[17] = biological target: T1, Transient receptor potential cation channel subfamily A member 1; assay: Reversible desensitizing activity at human TRPA1 expressed in HEK293 cells assessed as CA-induced increase in Ca2+ influx up to 30 uM pretreated with compound followed by drug wash-out and CA challenge by Fluo-4-AM dye based fluorescence assay; assay type: cell-based; method in brief: as §3
[18] = organism: Cavia porcellus; assay: Agonist activity at TRPA1 in Dunkin-Hartley guinea pig vagus nerve assessed as activation of vagus nerve by measuring depolarization at 300 uM […]
Method in brief: (§6)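 Isolated vagus nerves from male Dunkin-Hartley guinea pigs (300-400 g, eight animals). Compound DMSO stocks diluted 1000× in Krebs-Henseleit buffer. Viability checked with capsaicin (1 µM) at the start and acrolein (300 µM) at the end. Single non-cumulative concentrations applied for 2 min each, with KH wash to baseline between them. DMSO vehicle run alike. Depolarization recorded in mV.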

[19] = organism: Cavia porcellus; assay: Antagonist activity at TRPA1 in Dunkin-Hartley guinea pig vagus nerve assessed as inhibition of ACR-stimulated vagus nerve by measuring depolarization at 300 uM incubated for 10 mins followed by ACR stimulation for 140 secs […]
Method in brief: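 Guinea pig vagus nerve (male Dunkin-Hartley) in Krebs-Henseleit buffer; compound from DMSO stock diluted 1000×. Two control acrolein (300 µM, 2 min) responses, each washed to baseline. Then 10 min compound pretreatment and re-stimulation with acrolein 300 µM for 2 min 20 s. After washout, a recovery acrolein response was taken. Depolarization recorded in mV.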

[20] = system: Transient receptor potential cation channel subfamily A member 1 (Homo sapiens), O75762 [C621A]; assay: Agonist activity at human TRPA1 […] mutant expressed in HEK293 cells assessed as Ca2+ influx at 100 uM by fluorescence assay; assay type: cell-based
Chain of Transient receptor potential cation channel subfamily A member 1 (Homo sapiens), O75762 [C621A] (O75762 whole entry C621A): as the sequence (O75762 whole entry F909A) above, with C621A, A909F counted along it

[21] = system: Transient receptor potential cation channel subfamily A member 1 (Homo sapiens), O75762 [F909A]; assay: Agonist activity at human TRPA1 Phe909Ala mutant expressed in HEK293 cells assessed as Ca2+ influx at 100 uM by fluorescence assay; assay type: cell-based
Method in brief: (§7)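 HEK293 cells stably expressing hTRPA1 point mutants, made by FuGENE 6 transfection, G418 (0.5 mg ml-1) selection and single-cell cloning, grown in DMEM with 25 mM HEPES, 10% FBS and geneticin. Ca2+ influx was read by Fluo dye fluorescence at room temperature, with calcimycin added at the end. Response was ΔRFU as % of calcimycin, with the DMSO vehicle subtracted.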

[22] = system: Transient receptor potential cation channel subfamily A member 1 (Homo sapiens), O75762 [F944A]; assay: Agonist activity at human TRPA1 Phe944Ala mutant expressed in HEK293 cells assessed as Ca2+ influx at 100 uM by fluorescence assay; assay type: cell-based; method in brief: as §7
[23] = organism: Cavia porcellus; assay: Agonist activity at TRPA1 in Dunkin-Hartley guinea pig vagus nerve assessed as activation of vagus nerve by measuring depolarization at 100 uM […]; method in brief: as §6
[24] = biological target: T1, Transient receptor potential cation channel subfamily A member 1; assay: Antagonist activity at human TRPA1 expressed in HEK293 cells assessed as increase in calcium influx at 3 uM incubated for 10 mins prior to CA challenge by Fluo-4-AM dye based fluorescence assay […]; assay type: cell-based
[25] = biological target: T2, Transient receptor potential cation channel subfamily M member 8; assay: Agonist activity at human TRPM8 expressed in HEK293 cells assessed as increase in calcium influx at 3 uM by Fluo-4-AM dye based fluorescence assay relative to calcimycin; assay type: cell-based; method in brief: as §1
Target sequence in this assay (Q7Z2W7 whole entry, looked up): as the sequence (Q7Z2W7 whole entry, looked up) above

[26] = biological target: T2, Transient receptor potential cation channel subfamily M member 8; assay: Antagonist activity at human TRPM8 expressed in HEK293 cells assessed as increase in calcium influx at 30 uM incubated for 10 mins prior to WS5 challenge by Fluo-4-AM dye based fluorescence assay relative to WS5; assay type: cell-based; parameters: scale not given: the % may be the effect or the level left; method in brief: as §2
Target sequence in this assay (Q7Z2W7 whole entry, looked up): as above

[27] = system: Transient receptor potential cation channel subfamily A member 1 (Homo sapiens), O75762 [F909A]; assay: Agonist activity at human TRPA1 Phe909Ala mutant expressed in HEK293 cells assessed as Ca2+ influx at 30 uM by fluorescence assay; assay type: cell-based; method in brief: as §5
[28] = system: Transient receptor potential cation channel subfamily A member 1 (Homo sapiens), O75762 [F944A]; assay: Agonist activity at human TRPA1 Phe944Ala mutant expressed in HEK293 cells assessed as Ca2+ influx at 30 uM by fluorescence assay; assay type: cell-based; method in brief: as §5

T1 sequence (O75762 whole entry): as the sequence (O75762 whole entry F909A) above, with A909F counted along it

Row | Compound | Activity [1] | Activity [2] | EC50 [3] | IC50 [4] | Activity [5] | Activity [6] | pKa [8] | Activity [9] | Activity [10] | Activity [12] | further results
1 | O=C(/C=C/c1ccc(Br)cc1)Nc1ccccc1C(=O)O | 60% | 6% | 12 µM | 9 µM | inactive | 35% | 3.4 | inactive | Active | Active | IC50 [7]: 59 µM; Activity [11]: Active
2 | O=C(NCc1ccc(Cl)cc1)[C@@H]1CCCN1S(=O)(=O)c1ccc(F)cc1 |  |  |  | 10 µM |  |  |  |  |  |  | Activity [13]: inactive; Activity [14]: inactive
3 | CN1CCC[C@H]1c1cccnc1 [NICOTINE] |  |  | 2 µM |  |  |  |  |  |  |  | EC50 [15]: 10 µM; Activity [16]: Active
4 | O=C(/C=C/c1ccccc1Cl)Nc1ccccc1C(=O)O | 44% | 5% | 42 µM | 11 µM | inactive | 25% | 3.4 | inactive | Active | Active | IC50 [7]: 21 µM; Activity [17]: Active
5 | O=C(/C=C/c1ccc(O)cc1)Nc1ccccc1C(=O)O | 1% | 35% |  | 43 µM | inactive | 70% | 3.5 | inactive |  |  | Activity [18]: Active; inhibition [19]: inactive; Activity [13]: inactive
6 | O=C(/C=C/c1ccc(F)cc1)Nc1ccccc1C(=O)O | 37% | 13% | 30 µM | 26 µM | inactive | 61% | 3.4 | inactive | Active | Active | Activity [17]: Active
7 | CC1CCC(C(C)C)C(O)C1 (stereo not given) [MENTHOL] |  |  | 30 µM |  |  |  |  |  |  |  | EC50 [15]: 95 µM; Activity [20]: inactive; Activity [21]: inactive; Activity [22]: inactive
8 | O=C(/C=C/c1ccc(Cl)cc1)Nc1ccccc1C(=O)O | 62% | 7% | 10 µM | 4 µM | inactive | 40% | 3.4 | inactive | Active | Active | Activity [23]: Active; Activity [11]: Active
9 | COC(=O)c1ccccc1NC(=O)CCOc1ccccc1 | 45% |  |  |  |  |  | 11.9 |  |  |  | Activity [24]: inactive; Activity [25]: inactive; Activity [26]: 12%; Activity [27]: Active; Activity [28]: inactive

From ChEMBL document CHEMBL4346663, “N-Cinnamoylanthranilates as human TRPA1 modulators: Structure-activity relationships and channel binding sites” (Eur J Med Chem, 2019)
